Calls of active or inactive are those of the source.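 The calls were made as follows, unless noted: active = GFP response above 150% of the DMSO level; inconclusive = fewer than 70 events counted for a yeast strain; inactive = the rest.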

Drawing on PubChem BioAssay, this text covers GFP response vs DMSO, GFP response relative to DMSO and GFP response, % of DMSO for 13 compounds.

Assay [1] is described as follows: hit retest on RPL19A-GFP reporter strain – cell-based, S. cerevisiae, flow cytometry, cherry picks, mother/daughter gates, confirmation (AID 2270;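 active = GFP response below 50% of the DMSO control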). To be noted: 3 h, at 10 µM, stronger effect = lower value, 100 = same GFP as DMSO wells. On the technique in general: In flow cytometry, cells or beads pass a laser one at a time.
Assay [2] can be described thus: yeast TOR pathway reporter LAP4-GFP change – cell-based, cherry picks, flow cytometry, mother/daughter gates, confirmation (AID 2271;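 active = GFP response above 150% of the DMSO control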;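 also: ratio of sample to DMSO plate mean so 100% equals DMSO level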). The note with it: S. cerevisiae LAP4-GFP strain, 3 h, at 10 µM, stronger effect = higher value, 100 means same as DMSO control. The procedure, abridged: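 Material: Alexa Fluor 633-labelled Saccharomyces cerevisiae GFP-fusion strain, single-plex | Amount: Yeast cells seeded at OD600 of 0.2 | Buffer or medium: SC growth medium | Schedule: 3 h exposure, 30 °C | Measured by: HT flow cytometry, GFP fluorescence channel | Evaluation: % GFP response vs DMSO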

A short description of assay [3]: TOR pathway reporter MEP2-GFP, retest of hits – S. cerevisiae, flow cytometry GFP, cherry picks, confirmation (AID 2272;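 active = GFP response above 150% of the DMSO control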;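 also: ratio of well signal to plate DMSO mean so 100% equals DMSO level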). The note with it: S. cerevisiae MEP2-GFP strain, 3 h, at 10 µM, stronger effect = higher value.
Assay [4] can be described thus: yeast AGP1-GFP fluorescence change, single-dose – cell-based, flow cytometry, S. cerevisiae, cherry picks, confirmation (AID 2273).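 Also: median GFP channel fluorescence over the whole cell population gate.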 To be noted: S. cerevisiae AGP1-GFP strain, 3 h, at 10 µM.
Assay [5] is described as follows: TOR pathway CIT2 reporter hit retest – S. cerevisiae, GFP fusion, cherry picks, mother/daughter gates, confirmation (AID 2274). The note with it: S. cerevisiae CIT2-GFP strain, flow cytometry, 3 h, at 10 µM, stronger effect = higher value.
Setting [6] is: measured here: daughter cell gate.
Setting [7] is: measured here: mother cell gate.
Where [8] appears, read: measured here: daughter cell gate response.
Setting [9] is: measured here: mother cell gate response.

As for `COc1ccc(-c2csc(N(CC(C)C)C(=O)c3ccco3)n2)cc1`, the GFP response vs DMSO in assay [1] was 98.2% (inactive); in assay [1] (setting [6]), 100%; in assay [1] (setting [7]) it was 97.7%; in assay [3], 101% (inactive). The GFP response relative to DMSO is 101% (inactive) in assay [2], 101% in assay [2] (setting [8]) and 100% in assay [2] (setting [9]). Further, the GFP response, % of DMSO in assay [4] is 100% (inactive); in assay [5], 98.6% (inactive); in assay [5] (setting [6]) it was 101%; in assay [5] (setting [7]), 97.1%.

Consider `Cc1ccc(NC(=O)CC2SC(=O)N(c3ccccc3)C2=O)cc1` (stereo not drawn), for which the GFP response vs DMSO is 97.8% (inactive) in assay [1], 101% in assay [1] (setting [6]), 94.5% in assay [1] (setting [7]) and 112% (inactive) in assay [3]. The results for the GFP response relative to DMSO in assay [2], in assay [2] (setting [8]) and in assay [2] (setting [9]) were 142% (inactive), 140% and 143%, respectively. Besides, the GFP response, % of DMSO was 98.9% (inactive) in assay [4], 102% (inactive) in assay [5], 104% in assay [5] (setting [6]) and 94.5% in assay [5] (setting [7]).

Regarding `Cc1c(NC2=C(Cl)C(=O)N(c3ccccc3Cl)C2=O)c(=O)n(-c2ccccc2)n1C`, the GFP response vs DMSO in assay [1] is 94.7% (inactive); in assay [1] (setting [6]), 96.6%; in assay [1] (setting [7]) it was 95.6%; in assay [3] it was 96.6% (inactive). The GFP response relative to DMSO was 93.7% (inactive) in assay [2], 96.6% in assay [2] (setting [8]) and 94.1% in assay [2] (setting [9]). Further, the GFP response, % of DMSO is 102% (inactive) in assay [4], 110% (inactive) in assay [5], 108% in assay [5] (setting [6]) and 110% in assay [5] (setting [7]).

For `COc1ccc(C(=O)/C(=C/O)N=Nc2ccc(F)cc2)cc1`, the GFP response vs DMSO is 99.1% (inactive) in assay [1], 97.8% in assay [1] (setting [6]), 98.6% in assay [1] (setting [7]) and 102% (inactive) in assay [3]. The GFP response relative to DMSO in assay [2] was 106% (inactive); in assay [2] (setting [8]), 89.3%; in assay [2] (setting [9]) it was 109%. Further, the GFP response, % of DMSO was 91.4% (inactive) in assay [4], 83.5% (inactive) in assay [5], 85.3% in assay [5] (setting [6]) and 80.5% in assay [5] (setting [7]).

Regarding `COc1cccc2c1Oc1ncccc1N(C(=O)CCC(=O)NCc1ccccc1F)C2`, the GFP response vs DMSO in assay [1] is 100% (inactive); in assay [1] (setting [6]) it was 101%; in assay [1] (setting [7]), 101%; in assay [3] it was 135% (inactive). Further, the GFP response relative to DMSO in assay [2] is 142% (inactive); in assay [2] (setting [8]) it was 147%; in assay [2] (setting [9]), 139%. In addition, the GFP response, % of DMSO was 105% (inactive) in assay [4], 148% (inactive) in assay [5], 150% in assay [5] (setting [6]) and 147% in assay [5] (setting [7]).

As to `CCOC(=O)CNc1c(-c2ccc(O)cc2)nc2ccccn12`, the GFP response vs DMSO is 98.5% (inactive) in assay [1], 99.3% in assay [1] (setting [6]), 98% in assay [1] (setting [7]) and 97.2% (inactive) in assay [3]. Also, the GFP response relative to DMSO in assay [2] was 100% (inactive); in assay [2] (setting [8]), 104%; in assay [2] (setting [9]), 98.4%. The GFP response, % of DMSO was 104% (inactive) in assay [4], 101% (inactive) in assay [5], 103% in assay [5] (setting [6]) and 103% in assay [5] (setting [7]).

As to `O=[N+]([O-])c1ccc(Sc2ccc(Cl)c(Cl)c2)nc1`, the GFP response vs DMSO in assay [1] is 97.1% (inactive); in assay [1] (setting [6]) it was 96.1%; in assay [1] (setting [7]), 96.9%; in assay [3], 103% (inactive). The results for the GFP response relative to DMSO in assay [2], in assay [2] (setting [8]) and in assay [2] (setting [9]) were 98.9% (inactive), 102% and 100%, respectively. For the same compound, the GFP response, % of DMSO in assay [4] was 101% (inactive); in assay [5], 98.6% (inactive); in assay [5] (setting [6]), 99.3%; in assay [5] (setting [7]), 99.3%.

`O=C(OCc1cccc([N+](=O)[O-])c1)c1cnccn1`: the GFP response vs DMSO was 98.5% (inactive) in assay [1], 99.5% in assay [1] (setting [6]), 97.1% in assay [1] (setting [7]) and 103% (inactive) in assay [3]. For the same compound, the GFP response relative to DMSO in assay [2] was 102% (inactive); in assay [2] (setting [8]), 97.5%; in assay [2] (setting [9]), 105%. Further, the GFP response, % of DMSO was 97% (inactive) in assay [4], 98.6% (inactive) in assay [5], 101% in assay [5] (setting [6]) and 96% in assay [5] (setting [7]).

In the case of `O=C(/C(=C/O)N=Nc1ccc(Cl)cc1)c1ccncc1`, the GFP response vs DMSO was 101% (inactive) in assay [1], 99.3% in assay [1] (setting [6]), 98.8% in assay [1] (setting [7]) and 132% (inactive) in assay [3]. The results for the GFP response relative to DMSO in assay [2], in assay [2] (setting [8]) and in assay [2] (setting [9]) were 111% (inactive), 101% and 115%, respectively. Also, the GFP response, % of DMSO is 101% (inactive) in assay [4], 90.3% (inactive) in assay [5], 88.7% in assay [5] (setting [6]) and 88.2% in assay [5] (setting [7]).

As for `CCN(CC)C(=O)c1ccc(-c2cccs2)s1`, the GFP response vs DMSO was 95.4% (inactive) in assay [1], 94.6% in assay [1] (setting [6]), 96.4% in assay [1] (setting [7]) and 94.1% (inactive) in assay [3]. In addition, the values for the GFP response relative to DMSO in assay [2], in assay [2] (setting [8]) and in assay [2] (setting [9]) were 107% (inactive), 106% and 108%, respectively. In addition, the GFP response, % of DMSO in assay [4] was 99.9% (inactive); in assay [5], 98.3% (inactive); in assay [5] (setting [6]) it was 97.2%; in assay [5] (setting [7]) it was 97.3%.

Turning to `Oc1c(C(Nc2nc3ccccc3s2)c2ccco2)ccc2cccnc12` (stereo not drawn), the GFP response vs DMSO in assay [1] is 98.9% (inactive); in assay [1] (setting [6]), 98.7%; in assay [1] (setting [7]), 95.9%; in assay [3] it was 112% (inactive). Besides, the GFP response relative to DMSO in assay [2] was 149% (inactive); in assay [2] (setting [8]) it was 132%; in assay [2] (setting [9]), 145%. Besides, the GFP response, % of DMSO in assay [4] was 97.7% (inactive); in assay [5] it was 100% (inactive); in assay [5] (setting [6]) it was 103%; in assay [5] (setting [7]), 94.9%.

`O=C(OCCOc1ccccc1)c1n[nH]c2ccccc12`: the GFP response vs DMSO was 96.4% (inactive) in assay [1], 95.7% in assay [1] (setting [6]), 97.2% in assay [1] (setting [7]) and 97.5% (inactive) in assay [3]. The GFP response relative to DMSO in assay [2] was 103% (inactive); in assay [2] (setting [8]) it was 97.9%; in assay [2] (setting [9]), 101%. Also, the GFP response, % of DMSO in assay [4] was 102% (inactive); in assay [5], 102% (inactive); in assay [5] (setting [6]), 104%; in assay [5] (setting [7]), 100%.

`C#CCSc1nncn1C(=O)/C=C/c1ccccc1`: the GFP response vs DMSO in assay [1] is 99.4% (inactive); in assay [1] (setting [6]), 98.6%; in assay [1] (setting [7]), 95%; in assay [3], 103% (inactive). Moreover, the GFP response relative to DMSO in assay [2] is 145% (inactive); in assay [2] (setting [8]) it was 142%; in assay [2] (setting [9]), 153%. The GFP response, % of DMSO in assay [4] is 101% (inactive); in assay [5], 103% (inactive); in assay [5] (setting [6]), 111%; in assay [5] (setting [7]), 93.7%.
